Where only a bound is given, the exact number is not on record here.

The source of these data is ChEMBL document CHEMBL3352368, “Amino derivatives of indolone-N-oxide: preparation and antiplasmodial properties” (Eur J Med Chem, 2014).

Data set [1] is described as follows: Selectivity index, ratio of CC50 for human MCF7 cells to IC50 for chloroquine-resistant Plasmodium falciparum FcB1. The data set is classed as functional.
A short description of data set [2]: Cytotoxicity against human MCF7 cells assessed as decrease in cell viability after 48 hrs by XTT assay. The data set is classed as cell-based. In a few lines:
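MCF-7 cells grown as for parasite culture but with 10% fetal calf serum in place of human serum; trypsinized and seeded at 2 × 10^4 cells/well, incubated overnight, then compound added at final 1, 10 and 100 […] mL1. Viability read by XTT reduction after 48 h drug contact; experiments run twice in triplicate.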

The next data set relates to Plasmodium falciparum. Put plainly: Antiplasmodial activity against chloroquine-resistant Plasmodium falciparum FcB1 infected in human RBC assessed as [3H]-hypoxanthine incorporation after 48 hrs by liquid scintillation counting analysis. The data set is classed as functional, organism-based. In a few lines: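 FcB1 maintained in RPMI 1640 with L-glutamine, 25 mM HEPES, 10% human serum, group O RBCs, 5% CO2; synchronized by magnetic enrichment then D-sorbitol lysis. Serial dilutions in culture medium; [3H]-hypoxanthine added at 24 h, harvest at 48 h after freeze-thaw. IC50 by linear regression on linear segments of semilog inhibition curves; triplicate, three repeats.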

For another data set, the system named is Plasmodium berghei. Kind of data set: In vivo antimalarial activity against Plasmodium berghei ANKA assessed as inhibition of parasitemia at 30 mg/kg/day. The class given is functional.
Data set [3] in a line: Half life in human liver microsomes. The class given is ADME.

By CC50 is commonly meant the concentration that lowers cell viability or growth by half. As a reminder, the IC50 is the concentration that gives 50% inhibition. Take `O=C1C(c2ccccc2)=[N+]([O-])c2cc([N+](=O)[O-])c(/C=C(\Cl)c3ccccc3)cc21`: the “Ratio CC50/IC50” value in data set [1] amounted to 70. Also, the CC50 at 48 h in data set [2] is 59 µM. Also, the IC50 with Plasmodium falciparum (Plasmodium falciparum, FcB1) was 0.84 µM.

Turning to `Nc1ccc(C2=[N+]([O-])c3ccccc3C2=O)cc1`, the “Ratio CC50/IC50” value in data set [1] was 77. Moreover, the CC50 at 48 h in data set [2] was determined as 13 µM. Also, the IC50 with Plasmodium falciparum (Plasmodium falciparum, FcB1) was 0.168 µM.

As for `COc1ccc2c(c1)[N+]([O-])=C(c1ccc(N)cc1)C2=O`, in data set [1], the “Ratio CC50/IC50” value worked out at 528. In data set [2], the CC50 at 48 h is 12.7 µM. For the same molecule, the IC50 in the data set on Plasmodium falciparum (Plasmodium falciparum, FcB1) was found to be 0.024 µM.

Regarding `COc1ccc2c(c1)C(=O)C(c1ccc(N)cc1)=[N+]2[O-].Cl`, the “Ratio CC50/IC50” value in data set [1] is recorded as more than 3233. Moreover, the CC50 at 48 h in data set [2] came to 9.7 µM. Moreover, in the data set with Plasmodium falciparum (Plasmodium falciparum, FcB1), the IC50 is less than 0.003 µM.

For the molecule `COc1ccc2c(c1)C(=O)C(c1ccc(N(C)C)cc1)=[N+]2[O-].Cl`, the “Ratio CC50/IC50” value in data set [1] is more than 112333. Further, the CC50 at 48 h in data set [2] was found to be 33.7 µM. The IC50 with Plasmodium falciparum is less than 0.0003 µM.

Consider `COc1ccc2c(c1)C(=O)C(c1ccc(N(C)C)c(C)c1)=[N+]2[O-]`, for which the “Ratio CC50/IC50” value in data set [1] stood at 885. Moreover, the CC50 at 48 h in data set [2] came out at 35.4 µM. The IC50 in the data set on Plasmodium falciparum (Plasmodium falciparum, FcB1) was found to be 0.04 µM.

For `CCCCNc1ccc(C2=[N+]([O-])c3ccc(OC)cc3C2=O)cc1`, the “Ratio CC50/IC50” value in data set [1] is listed as 2057. The CC50 at 48 h in data set [2] turned out to be 43.2 µM. Further, the IC50 in the data set on Plasmodium falciparum (Plasmodium falciparum, FcB1) was found to be 0.021 µM.

Regarding `COc1ccc2c(c1)C(=O)C(c1ccc(N3CCOCC3)cc1)=[N+]2[O-]`, the “Ratio CC50/IC50” value in data set [1] was more than 4538.5. The CC50 at 48 h in data set [2] is more than 29.5 µM. Moreover, in the data set with Plasmodium falciparum (Plasmodium falciparum, FcB1), the IC50 worked out at 0.0065 µM.

Turning to `COc1ccc2c(c1)C(=O)C(c1cccnc1)=[N+]2[O-]`, the “Ratio CC50/IC50” value in data set [1] is given as 107. Further, the CC50 at 48 h in data set [2] amounted to 17.3 µM. Besides, the IC50 in the data set on Plasmodium falciparum (Plasmodium falciparum, FcB1) stood at 0.161 µM.

`O=C1C(c2ccc(Cl)cc2)=[N+]([O-])c2cccnc21`: the IC50 with Plasmodium falciparum (Plasmodium falciparum, FcB1) was more than 2.72 µM.

Take `O=C1C(c2ccc(Cl)cc2)=[N+]([O-])c2cc[n+]([O-])cc21`: the IC50 in the data set on Plasmodium falciparum (Plasmodium falciparum, FcB1) was more than 5.44 µM.

Turning to `CN(C)c1ccc(C2=[N+]([O-])c3cc(N)ccc3C2=O)cc1`, in data set [1], the “Ratio CC50/IC50” value came out at 1.8. Further, the CC50 at 48 h in data set [2] was 21.3 µM. Further, in the data set on Plasmodium falciparum (Plasmodium falciparum, FcB1), the IC50 was found to be 12.3 µM.

Regarding `Nc1ccc2c(c1)[N+]([O-])=C(c1ccc(Cl)cc1)C2=O`, the “Ratio CC50/IC50” value in data set [1] is 60. Also, the CC50 at 48 h in data set [2] is 11 µM. Further, in the data set with Plasmodium falciparum (Plasmodium falciparum, FcB1), the IC50 is 0.183 µM.

For the molecule `COc1ccc(C2=[N+]([O-])c3cc(N)ccc3C2=O)cc1`, the “Ratio CC50/IC50” value in data set [1] is given as more than 33. Further, the CC50 at 48 h in data set [2] was more than 37.3 µM. In addition, in the data set with Plasmodium falciparum (Plasmodium falciparum, FcB1), the IC50 worked out at 1.56 µM.

In the case of `COc1ccc2cc(C3=[N+]([O-])c4cc(N)ccc4C3=O)ccc2c1`, the “Ratio CC50/IC50” value in data set [1] is listed as 6. Moreover, the CC50 at 48 h in data set [2] came to 7.8 µM. For the same molecule, the IC50 in the data set on Plasmodium falciparum (Plasmodium falciparum, FcB1) came to 1.32 µM.

For `Nc1ccc2c(c1)[N+]([O-])=C(CCCN1C(=O)c3ccccc3C1=O)C2=O`, the “Ratio CC50/IC50” value in data set [1] was found to be 0.8. In data set [2], the CC50 at 48 h turned out to be 6.6 µM. Also, the IC50 with Plasmodium falciparum (Plasmodium falciparum, FcB1) was 8.3 µM.

As to `CCOC(=O)c1ccc2c(c1)[N+]([O-])=C(c1ccccc1)C2=O`, the “Ratio CC50/IC50” value in data set [1] was found to be 91.9. Moreover, the CC50 at 48 h in data set [2] was 26.4 µM. In the data set on Plasmodium falciparum (Plasmodium falciparum, FcB1), the IC50 is 0.284 µM.

What is called inhibition in vivo is the drop in the measured response relative to a control, in per cent. On to `COc1ccc2c(c1)C(=O)C(c1ccc(N(C)C)cc1)=[N+]2[O-]`, for which the “Ratio CC50/IC50” value in data set [1] is reported as more than 14623. Also, the IC50 in the data set on Plasmodium falciparum was less than 0.003 µM. Also, the inhibition in vivo at 30 mg/kg/day in the data set with Plasmodium berghei came to 15.3%.

A word on the half-life: it is the time needed for the level to fall by half in the phase considered. High values mean slow loss, low ones fast loss. As to `O=C1C(c2ccc(Cl)cc2)=[N+]([O-])c2cc3c(cc21)OCO3`, the half-life in data set [3] was less than 1 min. In addition, the inhibition in vivo at 30 mg/kg/day in the data set with Plasmodium berghei stood at 62.1%.

`C[C@H]1[C@H](OC(=O)CCC(=O)O)O[C@@H]2O[C@@]3(C)CC[C@H]4[C@H](C)CC[C@@H]1[C@@]24OO3` [SODIUM ARESUNATE]: the IC50 with Plasmodium falciparum (Plasmodium falciparum, FcB1) was found to be 0.006 µM.
